ALR inh: inhibitors of human ALR sulfhydryl oxidase, primary screen, biochemical, H2O2 detection, HRP-luminol luminescence, single point; purified ALR, DTT oxidation; inhibition, % (test concentration not listed); hit rate 3.8% among 290,000;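 active means mean replicate inhibition above about 79%, with every replicate also reaching it, limit read from the data; inconclusive means only one of the two criteria met; inactive means mean below limit and not every replicate reaching it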
AI-2 QS modul: Vibrio harveyi AI-2 quorum sensing modulators, primary screen, JMH597 strain, luminescence/OD600 ratio | Vibrio harveyi JMH597 AI-2 luminescence/OD600 ratio, 9 h; stronger effect = lower value; strain lacks LuxN and CqsS sensors; 0 = neutral-control median | activity change, % at 7.5 µM | hit rate 0.4% among 300,000; in the data active means activity change below about -75%, passing the limit was not always enough; inconclusive means no clear call, values can overlap the other calls;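 further: luminescence divided by OD600 gain over 9 h not by final OD600 alone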
PHOSPHO1 block: PubChem AID 1565; recombinant PHOSPHO1, absorbance phosphatase assay; hit rate 1.1% among 290,000; inhibition, % at 13.3 µM; Phosphoethanolamine/phosphocholine phosphatase (Homo sapiens), Q8TCT1; in the data active means inhibition above about 60%
Target sequence (Q8TCT1 whole entry, looked up): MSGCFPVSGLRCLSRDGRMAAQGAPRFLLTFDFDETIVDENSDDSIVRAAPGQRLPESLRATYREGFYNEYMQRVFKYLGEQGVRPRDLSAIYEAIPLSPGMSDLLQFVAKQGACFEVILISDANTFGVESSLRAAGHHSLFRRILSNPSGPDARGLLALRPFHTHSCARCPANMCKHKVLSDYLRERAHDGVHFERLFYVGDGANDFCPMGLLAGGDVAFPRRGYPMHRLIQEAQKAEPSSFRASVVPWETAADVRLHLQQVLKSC
HCV core dimer: inhibitors of HCV core protein dimerization, primary screen, biochemical, TR-FRET, high-throughput; TR-FRET GST/Flag-core106 dimerization, 1536-well; inhibition, % at 5 µM; hit rate 0.33% among 300,000;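 active means inhibition above the mean of all tested compounds plus 3 SD, set per screening campaign, cut at about 45% in these data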
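test system = GST/Flag-tagged HCV core106 proteins | probe or stimulus = Eu donor and XL665 acceptor anti-tag antibodies | times = compound-protein-antibody incubation 4 h at 22.5 °C | signal = TR-FRET, excitation 340 nm, emission 617 and 671 nm | measure = percent inhibition of core106 dimerization signal | controls = wells lacking GST-core106 and wells with excess unlabelled core106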
HSF-1 act: HSF-1 activators, primary screen, NIH3T3-HGL cells, MG132 stress, luminescence, single point; NIH3T3-HGL HSF-1 luciferase reporter, 8 h; 100% = twice DMSO control signal; activation, % at 9 µM; hit rate 1.7% among 300,000;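 active means mean replicate activation of at least 50% with a set share of replicates each reaching 50%; inconclusive means only one of those two conditions met; inactive means mean below 50% and too few replicates reaching it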;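 further: 0% = median of the neutral control wells and 100% = twice that signal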
HSF1 inh: HSF1 inhibitors in luciferase reporter cells, primary screen, cell-based, NIH3T3, luminescence. AID 2098, 2009. hit rate 0.77% among 300,000. activity change, negative = inhibition, % at 7.5 µM (by protocol). NIH3T3-HGL HSE-luciferase, MG132-induced, luminescence 8 h; stronger effect = lower value;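 active means more than half of replicate wells show activity change below -50%, luminescence cut by over half; inconclusive means some wells, but at most half, below -50%; inactive means no replicate well below -50%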;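 further: luciferase reports HSF-1 transcriptional activity via heat shock element; 0% = median of DMSO wells and -100% = zero luminescence signal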
An asterisk follows results filed as active; ? = inconclusive; . = not tested or not shown. Sampled rows, rich in hits. Any-hit rate of the full collection: about 6.8%.

SMILES	ALR inh	AI-2 QS modul	PHOSPHO1 block	HCV core dimer	HSF-1 act	HSF1 inh
COc1ccc(-c2cc(C(=O)N3CCCCCC3)c3ccccc3n2)c(OC)c1	0	13	6	29	79*	26
CSC1=NSC2=NC(=O)/C(=C/c3coc4ccccc4c3=O)C(=N)N12	98*	.	5	0	.	.
Cc1ccc(CN2CC34C=CC(O3)C(C(=O)NCc3ccc5c(c3)OCO5)C4C2=O)cc1 (configuration not stated)	-3	9	52	1	-6	-11
Nc1cc(OC(=O)c2ccc(F)cc2)nn1S(=O)(=O)c1ccc(F)cc1	3	23	-16	2	76*	38
COc1ccc(C(=O)Nn2c(SCC(=O)NC3CCCC3)nc3ccccc3c2=O)cc1	2	31	-12	5	-63	-58*
COc1cccc(OCCNS(=O)(=O)c2ccccc2[N+](=O)[O-])c1	-4	.	.	.	.	.
CCC1CCCCN1C(=O)c1sc2nc(C)nc(N(CC)CC)c2c1C (configuration not stated)	-14	-2	8	9	-38	-22
Cc1ccccc1S(=O)(=O)Nc1nc2ccccc2nc1N1CCc2ccccc2C1	-3	-6	7	9	71*	42
O=C(CN1CCc2ccccc21)Nc1ccc2c(c1)OCCCO2	15	.	.	.	.	.
CC(C)N1C(=O)C2C(c3ccccc3O)NC(C)(C(=O)O)C2C1=O (configuration not stated)	89*	19	3	-3	9	-1
O=C(Nc1nnc(-c2ccncc2)o1)c1ccc(Br)s1	1	45	14	5	10	-5
Cn1cnnc1SCC(=O)N1N=C(c2ccc(Cl)cc2)CC1c1ccco1 (configuration not stated)	-1	2	38	-5	1	-1
O=C(CCOc1ccccc1)Nc1ccc([N+](=O)[O-])cc1	-20	-79*	44	-12	12	3
O=C(c1ccc(N2CCCCC2)c([N+](=O)[O-])c1)N1CCOCC1	-10	11	43	-3	-5	5
Cc1ccc(C(=O)NCCc2nnc3ccc(SCC(=O)N4CCCC4)nn23)cc1	42	15	35	-9	-7	-3
CN(C)c1ccc(/C=N/NC(=O)CCc2c[nH]c3ccccc23)cc1	98*	0	40	-10	10	-1
CCCCCC(=O)Nc1ccc(C(=O)COC(=O)c2ccccn2)cc1	.	59	.	1	12	6
O=S(=O)(CC(O)COc1ccccc1Cl)c1ccccc1 (configuration not stated)	-9	3	66*	-6	.	.
Cc1ccc(-c2nc(CS(=O)(=O)CC(=O)NC3CC3)c(C)o2)cc1	-2	5	33	-8	-9	-5
CCC1=NN2C(=N)/C(=C/c3c(C)nn(-c4ccccc4)c3Cl)C(=O)N=C2S1	54	13	-11	-8	-4	1
COc1ccc(OC)c(-c2cc(C(=O)N/N=C/c3cc(OC)c(OC)cc3OC)c3ccccc3n2)c1	-1	21	.	8	-72	-69*
CCN(C(=O)COC(=O)c1cc(-c2ccc(C)o2)nc2ccccc12)C1CCS(=O)(=O)C1 (configuration not stated)	0	20	0	10	16	18
COC(C/C=C/C(=O)[C@H](C)OCc1ccccc1)OC	87*	5	.	15	2	5
CCCN(C(=O)Cn1nc(C)c([N+](=O)[O-])c1C)c1c(N)n(Cc2ccccc2)c(=O)[nH]c1=O	-1	37	.	-1	4	-4
CCC(CC)C(=O)NCCCCc1ccccc1	-2	26	10	4	-2	-4
CN=c1scc(-c2cccs2)n1/N=C/c1ccccc1O	87*	16	-1	-2	-91	-90*
